Laboratory results taken from ChEMBL document CHEMBL1149300, “Novel retinoic acid metabolism blocking agents endowed with multiple biological activities are efficient growth inhibitors of human breast and prostate cancer cells in vitro and a human breast tumor xenograft in nude mice” (J Med Chem, 2004).
Active and inactive are the calls of the source. The rule behind the calls is not given here.

Tests used:
MCF7 [1] = experiment: Antiproliferative effect against human MCF7 cells; assay type: functional, cell-based
Method in brief: (§1)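 MCF-7 (IMEM, 5% FBS) or T47D (RPMI 1640, 10% FBS) cells, 1 × 10^4 per well, adhered ~18 h, then exposed to 0.0001-10 µM drug (ethanol) for 6 days with media and drug renewed on day 4. MTT for 2 h, formazan dissolved in DMSO, A540. Triplicate wells, 2-3 experiments; IC50 by nonlinear regression.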

Mesocricetus auratus = species: Mesocricetus auratus; experiment: Inhibition of ATRA hydroxylase in Syrian golden hamster liver microsome assessed ATRA metabolism using [11.12-3H]-ATRA; assay type: microsomes
Method in brief: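 Microsomes from male Syrian golden hamster liver, or from T47D cells pretreated with 1 µM ATRA. Incubation in 0.1 M phosphate buffer pH 7.4 with NADPH, MgCl2 and BSA, inhibitor in DMSO; 3 min preincubation at 37 °C, then [11,12-3H]-ATRA for 30 min at 37 °C under oxygen. Ethyl acetate extraction, reverse-phase HPLC with radiometric detection; percent polar metabolites; IC50 from dose-response curves.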

MCF7 [2] = experiment: Growth inhibition of human MCF7 cells after 6 days by MTT assay; assay type: functional, cell-based; conditions: MCF7, 144 h; method in brief: as §1
T47D = experiment: Growth inhibition of human T47D cells after 6 days by MTT assay; assay type: functional, cell-based; conditions: 144 h; method in brief: as §1
MDA-MB-231 = experiment: Growth inhibition of human MDA-MB-231 cells up to 10 uM after 6 days by MTT assay; assay type: functional, cell-based
LNCaP = experiment: Growth inhibition of human LNCaP cells after 6 days by MTT assay; assay type: functional, cell-based; conditions: 144 h
Method in brief: (§2)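 LNCaP cells (1 × 10^4) on poly-L-lysine-coated wells, attached 36 h; PC-3 cells (1 × 10^4), uncoated, attached 24 h; both in RPMI 1640. Treated with a concentration range of drug for 6 days, medium changed every 3 days. MTT read-out at 540 nm; IC50 by nonlinear regression from at least two experiments.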

PC-3 = experiment: Growth inhibition of human PC3 cells after 6 days by MTT assay; assay type: functional, cell-based; conditions: PC-3, 144 h; method in brief: as §2
[3] = Displacement of [11,12-3H]ARTA from RARgamma; parameters: species or system Homo sapiens
Method in brief: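 Recombinant S-Tag RARα, RARβ or RARγ fusion protein extracts (10-30 µg/mL total protein) in HEPES pH 7.9 binding buffer. Incubated with 1 nM [3H]all-trans-RA and 0-500 nM test compound for 3 h at 27 °C. Nonspecific binding measured with a 200-fold excess of unlabeled RA; IC50 from dose-response curves, at least two experiments.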

MCF7 [4] = experiment: Reduction of tumor growth in MCF7 cells xenografted ovariectomized mouse at 0.033 mmol/kg, sc for 6 weeks relative to control; assay type: functional; conditions: Homo sapiens
Method in brief: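 Female ovariectomized nude mice received estrogen pellets. MCF-7 cells (2 × 10^6 in Matrigel) were injected sc into both flanks and grown 4-5 weeks to 200-300 mm3. Groups of n = 5 were dosed sc once daily, 6 days/week for 6 weeks, vehicle 0.3% HPC, 200 µL. Tumors were measured weekly by caliper, volume = (4/3)πr1²r2, and change was compared with vehicle controls.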

IC50 (MCF7 [1]): 584 nM
Km (Mesocricetus auratus): 0.16 µM
IC50 (MCF7 [2]): 580 nM
IC50 (T47D): 6 nM
IC50 (LNCaP): 10000 nM
IC50 (PC-3): 2000 nM
IC50 [3]: 10 nM
SMILES: CC1=C(/C=C/C(C)=C/C=C/C(C)=C/C(=O)O)C(C)(C)CCC1 [TRETINOIN]
Activity (MDA-MB-231): inactive
Activity (MCF7 [4]): inactive
